Screening results (PubChem)
CHOP inhibitor = inhibitors of CHOP induction in ER stress response | 3.8% of 220,000 active | inhibition, % at 10 µM | AID 2732 | CHO-K1 CHOP-promoter luciferase, tunicamycin-induced, 15-18 h;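 active = compounds that reduced the stress-induced luciferase reporter signal by more than about 70% of percent inhibition, limit read from the data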;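 note: 0% = tunicamycin plus vehicle and 100% = wells without tunicamycin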
XBP1 UPR activ = adaptive UPR (XBP1) activation | activation, % at 20 µM | AID 463104 | CHO-XBP1 luciferase reporter, IRE1-XBP1 UPR activation, luminescence; percent of tunicamycin response, DMSO as zero | 0.33% of 330,000 active;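 active = versus positive control, 20 µM dose yields 30% or more activation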;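 note: 100% = tunicamycin at 10 µg/mL and 0% = DMSO only wells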
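Material – CHO cell line with stable XBP1 luciferase reporter · Buffer or medium – F12 plus 10% FBS · Compound – single point, 20 µM final compound, 1% DMSO · Schedule – 16-18 h cell attachment at 37 °C, then 6 h compound exposure · Signal – Steady-Glo luminescence read · Benchmarks – high control tunicamycin 10 µg/mL final, low control DMSO vehicle only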
aDG glyco up = alpha-DG glycosylation activation. Pro5-aDG cells, alpha-DG glycosylation AlphaScreen (IIH6); 0% Pro5, 100% B10-LARGE cell signal. activation, % at 10 µM. 0.22% of 360,000 active;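 active = activation of at least 8% versus controls, or a plate z-score of at least 8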;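 note: Pro5 are CHO cells carrying HIG-tagged alpha-DG that lacks glycosylation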
NR3A LBD binder = modulators (binders) of human NR3A ligand-binding domain; NR3A LBD differential scanning fluorimetry, Tm shift; 0% = protein alone, 100% = glycine-bound protein; Tm shift relative to glycine control, % at 25 µM; 2.5% of 340,000 active; AID 1259313;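 active = melting temperature shift of at least 10% of the positive control shift, at one fixed dose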
MPTP inh = inhibitors of mitochondrial permeability transition pore. isolated mouse mitochondria, Ca2+ swelling absorbance, 30 min. inhibition, % at 10 µM. 1.4% of 360,000 active. AID 602449;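 active = inhibition of 50% or more, scaled per plate between neutral and stimulator controls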;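 note: 0% = DMSO wells given calcium and 100% = 1 mM EGTA wells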
UPR CHOP act = apoptotic UPR (CHOP) activation; CHO-CHOP luciferase reporter, luminescence; percent of tunicamycin response over DMSO baseline; activation, % at 10 µM; 0.34% of 330,000 active; AID 449763;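 active = at 10 µM dose, activation of 40% or more, normalized to positive control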;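 note: 100% = tunicamycin at 10 µg/mL and 0% = DMSO alone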
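assay system = CHO CHOP reporter cells | amount = 500 CHO-CHOP cells per well | buffer or medium = F12 with 10% FBS | incubation = 16-18 h cell attachment, then 6 h compound exposure, 37 °C | detection = luminescence read with Steady-Glo | read-out = percent activation relative to tunicamycin control | controls = tunicamycin high control, DMSO low control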
MPTP counter = mitochondrial membrane potential, counter-screen | shares compounds with MPTP inh | isolated mitochondria, Rhodamine 123 fluorescence | inhibition, % at 10 µM | 78% of 5,000 active | AID 624504; in the data active = inhibition above about 22%;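 note: 0% = DMSO vehicle and 100% = positive control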
MPTP abs DR = MPTP inhibition, dose response swelling confirmation; shares compounds with MPTP inh; isolated mitochondria swelling, absorbance; IC50, µM; 58% of 780 active; AID 651561; in the data active = IC50 below about 20 µM
MPTP cs DR = counter-screen for mitochondrial permeability transition pore inhibitors, dose response; isolated mitochondria counterscreen, fluorescence read-out; IC50, µM; 49% of 780 active; AID 651564; shares compounds with MPTP inh; in the data active = IC50 below about 80 µM
* marks the source's active call; other numbers are inactive results; i = inactive; / = not tested or not shown. In the library only some 5.6% were active in any assay of this set; here they are far more common.

SMILES	CHOP inhibitor	XBP1 UPR activ	aDG glyco up	NR3A LBD binder	MPTP inh	UPR CHOP act	MPTP counter	others
Nc1c2c(nc3sc4c(c13)CCCCC4)CCCCC2	26.0	1.6	0.5	3.9	77.8*	3.4	92.6*
Cc1cc(Cl)ccc1NC(=S)NCc1ccc(Cl)cc1	62.1	-0.1	-0.1	-4.1	83.8*	1.1	99.5*
COc1ccc(/C=N/NC(=O)c2nnn(-c3nonc3N)c2-c2cccs2)cc1OC	/	-2.6	0.2	8.5	0.6	2.7	/
N#C/C(=C(/O)C(Cl)(Cl)Cl)c1nc2ccccc2[nH]1	15.8	0.9	-0.1	-3.6	75.5*	0.3	81.3*
O=C(NC(NNc1ccc([N+](=O)[O-])cc1)(C(F)(F)F)C(F)(F)F)c1ccc(F)cc1	33.6	-2.5	-0.1	-6.7	100.3*	0.8	88.2*
COc1ccccc1/C=C/C(=O)c1cc(Br)ccc1OC(=O)c1ccco1	/	29.5	-0.5	2.4	57.0*	26.1	-9.4
Cc1cc(NS(=O)(=O)c2ccc(NC(=O)C(C)Oc3ccc(Cl)cc3)cc2)no1 (stereo unspecified)	4.9	0.0	-0.1	-1.6	-1.1	1.2	/
CC(=O)c1cccc(NC(=O)COC(=O)[C@@H](NC(=O)OCc2ccccc2)C(C)C)c1	2.9	-1.3	0.2	0.9	1.6	-0.9	/
O=C(Nc1ccc([N+](=O)[O-])cc1)/C(=C/c1cccc([N+](=O)[O-])c1)NC(=O)C1CCCCC1	-9.5	-2.2	-0.2	0.5	98.1*	0.9	75.1*
Cc1ccc(CC(=O)Nc2ccncc2)cc1	22.9	-3.0	6.4	-0.7	84.2*	0.6	36.0*
O=C(CSc1ncnc2c1sc1ccccc12)Nc1ccc(Br)cc1	44.3	-0.2	0.1	1.0	54.5*	1.6	37.4*
CC(C)c1noc2ncc(C(=O)c3cc(Cl)cc(Cl)c3O)cc12	9.5	-1.7	-0.3	-2.1	93.8*	-0.5	105.3*
COCC(C)n1c(SCC(=O)N2CCc3ccccc3C2)nc2ccccc2c1=O (stereo unspecified)	6.3	-3.2	0.3	-2.7	-5.7	0.8	/
CN1CCC(Oc2ccccc2Sc2ccccc2)CC1	41.1	1.6	0.6	-0.7	91.7*	1.7	-0.4	MPTP abs DR=10.5*;MPTP cs DR=33.9*
Cc1ccc(S(=O)(=O)NNC(=O)Nc2ccc(Cl)c(Cl)c2)cc1	18.9	0.9	-0.1	0.4	86.2*	0.3	97.1*
Cc1cc(NC(=O)CSC2=NS(=O)(=O)c3ccccc3N2)no1	/	-1.0	-0.3	5.5	-0.9	2.2	/
Fc1cccc(NC(=S)NCc2ccc(Cl)cc2)c1	39.1	-2.1	-0.1	-1.0	96.1*	0.4	89.2*
Cc1ccc(S(=O)(=O)NCCC2=CCCCC2)cc1	/	-3.1	0.1	2.4	-1.0	0.4	/
Cc1cc(C)c2sc(N(CCCN(C)C)C(=O)c3ccc(S(=O)(=O)N4CCc5ccccc5C4)cc3)nc2c1	/	-9.5	-0.3	/	71.7*	1.0	-11.6
S=C(Nc1cccc(Cl)c1)Nc1ccccc1Oc1ccccc1	73.6*	-0.7	-0.1	9.7	91.3*	-5.1	110.4*
Cc1nc2c(Br)cc(Br)cc2cc1O	81.0*	-1.0	0.2	24.1*	99.4*	-0.3	97.4*
COC(=O)c1ccc(NC(=O)CSc2nncn2-c2ccccn2)cc1	/	2.6	-0.1	-0.1	-0.8	2.7	/
CC(=O)c1cn(CC(=O)Nc2ccccc2C(F)(F)F)c2ccccc12	/	-4.4	0.4	-1.0	0.6	0.6	/
CCc1c(-c2ccccc2)nc2sc3c(c2c1N)CCCC3	35.3	1.0	0.2	-7.1	83.7*	4.0	70.2*
CC(OCC(O)CNCC1COc2ccccc2O1)c1ccc(Cl)cc1 (stereo unspecified)	48.5	-1.8	0.0	2.5	85.8*	-1.3	-6.2	MPTP abs DR=14.8*;MPTP cs DR=58*
SMILES	CHOP inhibitor	XBP1 UPR activ	aDG glyco up	NR3A LBD binder	MPTP inh	UPR CHOP act	MPTP counter	others
O=C(Nc1cccc(Cl)c1)N(CCN1CCOCC1)Cc1ccccc1F	29.0	-1.3	0.2	1.1	79.2*	-0.3	77.3*
O=C1/C(=C/c2ccccc2F)SC(=S)N1CCC(=O)N1CCCCC1CCO (stereo unspecified)	/	-3.7	1.0	-1.0	1.7	0.5	/
COC(=O)C1CN(C(=O)COc2cccc(C)c2C)c2ccccc2O1 (stereo unspecified)	/	1.3	-0.1	-0.4	0.9	-0.2	/
Cc1nc(NC(=O)/C=C/c2ccccc2)sc1C(=O)N(C)C	-10.4	0.1	0.1	-1.2	-0.5	3.1	/
CC(C)(C)OC(=O)NCCCCCNC(=O)c1[nH]cnc1C(=O)Nc1cc(Br)ccc1F	/	/	0.8	/	-2.1	/	/
Cc1ccc(NC(=S)NCc2ccccc2)cc1[N+](=O)[O-]	32.3	-4.7	0.3	-11.2	98.6*	-0.7	91.2*
NNC(=O)Cc1cccc2ccc(Cl)cc12	/	/	0.0	/	0.7	/	/
Cn1c(N)c(C(=O)COc2ccc(Cl)cc2Cl)c(=O)n(C)c1=O	23.7	-3.4	-0.3	1.3	1.1	1.0	/
CCC(=O)N(C)C[C@H]1Oc2ncc(C#Cc3ccncc3)cc2C(=O)N([C@@H](C)CO)C[C@@H]1C	/	/	0.2	/	-0.5	/	/
COCC(=O)Nc1ccc(OC)c(Cl)c1	22.7	-1.0	1.1	-1.0	-0.6	2.5	/
O=C(O)C1OCC2(CO1)COC(C(=O)O)OC2 (stereo unspecified)	/	/	0.0	-0.2	-0.7	/	/
CSCc1ccc(C(=O)NCC(c2cccs2)N2CCOCC2)cc1 (stereo unspecified)	/	-2.7	-0.1	-1.2	-0.6	-0.3	/
C=CC[n+]1ccc(/C=C2\C=Cc3cc(C)ccc3N2CC)c2ccccc21	74.6*	/	0.0	-6.0	102.0*	/	75.9*
C[C@@H]1CN([C@@H](C)CO)C(=O)CCCn2nncc2CO[C@H]1CN(C)C(=O)Nc1ccccc1F	/	/	-0.1	/	-1.1	/	/
Cc1cc(C)n(CCC(=O)N=Nc2c(O)[nH]c3ccc(Br)cc23)n1	-6.2	-2.0	-0.2	0.6	2.5	0.5	/
Clc1ccc(OCCCN2CCCCC2)c(Br)c1	19.9	2.9	0.7	-5.2	78.4*	4.4	-3.3	MPTP abs DR=i;MPTP cs DR=>80
O=C(CCN1CCc2ccccc2C(c2ccccc2)C1)c1ccc2c(c1)OCCO2 (stereo unspecified)	-36.4	-4.6	1.4	0.7	82.6*	1.2	-4.7
